ChEMBL document CHEMBL1129436, “Novel peptidyl alpha-keto amide inhibitors of calpains and other cysteine proteases” (J Med Chem, 1996)

Legend:
[1] = target: T1, Calpain-1 catalytic subunit (Homo sapiens, UniProt P07384); assay: Inhibition of the cysteine protease human Calpain 1
T1 sequence (P07384 whole entry): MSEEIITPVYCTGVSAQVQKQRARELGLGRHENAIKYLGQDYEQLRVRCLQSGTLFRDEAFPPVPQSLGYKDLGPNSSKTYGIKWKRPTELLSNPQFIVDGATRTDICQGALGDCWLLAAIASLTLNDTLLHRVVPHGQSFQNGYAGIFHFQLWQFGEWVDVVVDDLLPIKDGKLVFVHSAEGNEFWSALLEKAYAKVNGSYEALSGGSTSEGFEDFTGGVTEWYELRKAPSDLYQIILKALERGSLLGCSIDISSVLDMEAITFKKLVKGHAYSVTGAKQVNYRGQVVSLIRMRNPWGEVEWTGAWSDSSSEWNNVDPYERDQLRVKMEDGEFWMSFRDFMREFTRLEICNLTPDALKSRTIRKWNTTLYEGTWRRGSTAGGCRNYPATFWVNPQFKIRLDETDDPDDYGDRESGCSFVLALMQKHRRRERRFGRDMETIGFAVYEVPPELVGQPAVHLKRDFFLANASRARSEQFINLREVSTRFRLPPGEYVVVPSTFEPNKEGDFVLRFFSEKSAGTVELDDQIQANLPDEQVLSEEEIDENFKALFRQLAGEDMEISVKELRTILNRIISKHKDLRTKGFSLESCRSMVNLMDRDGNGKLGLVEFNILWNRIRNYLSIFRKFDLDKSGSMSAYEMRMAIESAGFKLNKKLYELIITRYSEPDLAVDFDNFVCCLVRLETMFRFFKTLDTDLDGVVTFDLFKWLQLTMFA
Summary of the method: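 Calpain assay in 25 mM Tris, pH 8.0, with 10 mM CaCl₂ and 5% DMSO. […] hydrolysis was read as initial velocity (t = 30-60 s) after a 30 s delay, at room temperature. Five or more inhibitor concentrations (not above 2 × K_obs) were used at two fixed substrate levels. Ki came from Dixon plots (1/v vs I) averaged over triplicates.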

Cathepsin B [2] = target: Cathepsin B (Bos taurus, UniProt P07688); assay: Inhibition of bovine cathepsin B
Summary of the method: (§1)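 Bovine or human cathepsin B, assayed in 20 mM sodium acetate, pH 5.2, with 0.5 mM dithiothreitol and 2% DMSO. The two enzyme sources were used interchangeably. Ki was taken from Dixon plots, with triplicate assays plotted as 1/v versus inhibitor concentration.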

Cathepsin B [3] = target: Cathepsin B (Homo sapiens, UniProt P07858); assay: Inhibition of human cathepsin B; summary of the method: as §1

Compound: CCC(NC(=O)C(CC(C)C)NC(=O)OCc1ccccc1)C(=O)C(=O)NC (stereo not given)
- Ki [1]: 280 nM
- Ki (Cathepsin B [2]): 330 nM

Compound: CCC(NC(=O)C(CC(C)C)NC(=O)OCc1ccccc1)C(=O)C(=O)NCCCn1ccnc1 (stereo not given)
- Ki [1]: 290 nM
- Ki (Cathepsin B [3]): 9900 nM

Compound: CC(C)CC(NC(=O)OCc1ccccc1)C(=O)NC(Cc1ccccc1)C(=O)C(=O)NCC(O)c1cccc(Oc2ccccc2)c1 (stereo not given)
- Ki [1]: 600 nM
- Ki (Cathepsin B [2]): 640 nM

Compound: CC(C)CC(NC(=O)OCc1ccccc1)C(=O)NC(Cc1ccccc1)C(=O)C(=O)NCCCN1CCCc2ccccc21 (stereo not given)
- Ki [1]: 380 nM
- Ki (Cathepsin B [2]): 140 nM

Compound: CC(C)CC(NC(=O)C(c1ccccc1)c1ccccc1)C(=O)NC(Cc1ccccc1)C(=O)C(=O)NCCCN1CCOCC1 (stereo not given)
- Ki [1]: 760 nM
- Ki (Cathepsin B [3]): 3800 nM

Compound: CCC(NC(=O)C(CC(C)C)NC(=O)OCc1ccccc1)C(=O)C(=O)NCCc1cccn1C (stereo not given)
- Ki (Cathepsin B [3]): 1200 nM

Compound: CCC(NC(=O)C(CC(C)C)NC(=O)OCc1ccccc1)C(=O)C(=O)NCCc1ccc(OC)cc1 (stereo not given)
- Ki [1]: 120 nM
- Ki (Cathepsin B [3]): 440 nM

Compound: CC(C)CC(NC(=O)OCc1ccccc1)C(=O)NC(Cc1ccccc1)C(=O)C(=O)NCC(O)c1c(F)c(F)c(F)c(F)c1F (stereo not given)
- Ki [1]: 700 nM
- Ki (Cathepsin B [2]): 210 nM

Compound: CCC(NC(=O)C(CC(C)C)NC(=O)OCc1ccccc1)C(=O)C(=O)NCC(O)c1cccc(Oc2cccc(C(F)(F)F)c2)c1 (stereo not given)
- Ki [1]: 70 nM
- Ki (Cathepsin B [2]): 300 nM

Compound: CC(C)CC(NC(=O)OCc1ccccc1)C(=O)NC(Cc1ccccc1)C(=O)C(=O)NCCNC(=O)CCCC[C@@H]1SC[C@@H]2NC(=O)N[C@@H]21 (stereo not given in full)
- Ki [1]: 220 nM
- Ki (Cathepsin B [2]): 230 nM

Compound: CCC(NC(=O)C(CC(C)C)NC(=O)OCc1ccccc1)C(=O)C(=O)NCC(O)c1cccc(Oc2ccccc2)c1 (stereo not given)
- Ki [1]: 900 nM
- Ki (Cathepsin B [2]): 120 nM

Compound: CC(C)CC(NC(=O)C(c1ccccc1)c1ccccc1)C(=O)NC(Cc1ccccc1)C(=O)C(=O)NCC(O)c1ccccc1 (stereo not given)
- Ki [1]: 10000 nM
- Ki (Cathepsin B [2]): 240 nM

Compound: CCNC(=O)C(=O)C(CC)NC(=O)C(CC(C)C)NC(=O)CCc1ccccc1 (stereo not given)
- Ki [1]: 1900 nM
- Ki (Cathepsin B [2]): 220 nM

Compound: CCC(NC(=O)C(CC(C)C)NC(=O)OCc1ccccc1)C(=O)C(=O)NCC(O)c1cccc(Oc2ccc(Cl)c(Cl)c2)c1 (stereo not given)
- Ki [1]: 270 nM
- Ki (Cathepsin B [2]): 100 nM

Compound: CC(C)CC(NC(=O)OCc1ccccc1)C(=O)NC(Cc1ccccc1)C(=O)C(=O)NCC(O)c1ccc(N(C)C)cc1 (stereo not given)
- Ki [1]: 620 nM
- Ki (Cathepsin B [2]): 310 nM

Compound: CCNC(=O)C(=O)C(CC)NC(=O)C(CC(C)C)NC(=O)Cc1cccc2ccccc12 (stereo not given)
- Ki [1]: 300 nM
- Ki (Cathepsin B [3]): 350 nM

Compound: CCC(NC(=O)C(CC(C)C)NC(=O)OCc1ccccc1)C(=O)C(=O)NCC(O)c1ccc(Oc2ccccc2)cc1 (stereo not given)
- Ki [1]: 100 nM
- Ki (Cathepsin B [2]): 210 nM

Compound: CC(C)CC(NC(=O)OCc1ccccc1)C(=O)NC(Cc1ccccc1)C(=O)C(=O)NCCCN1CCc2ccccc2C1 (stereo not given)
- Ki [1]: 220 nM
- Ki (Cathepsin B [3]): 4500 nM

Compound: CCC(NC(=O)C(CC(C)C)NC(=O)OCc1ccccc1)C(=O)C(=O)NCC(OC)OC (stereo not given)
- Ki (Cathepsin B [2]): 190 nM

Compound: CC(C)CC(NC(=O)OCc1ccccc1)C(=O)NC(Cc1ccccc1)C(=O)C(=O)NCC(O)c1cccc(C(F)(F)F)c1 (stereo not given)
- Ki [1]: 460 nM
- Ki (Cathepsin B [2]): 140 nM

Compound: CCC(NC(=O)C(CC(C)C)NC(=O)C(c1ccccc1)c1ccccc1)C(=O)C(=O)NCCCN1CCOCC1 (stereo not given)
- Ki [1]: 800 nM
- Ki (Cathepsin B [3]): 2300 nM

Compound: CNC(=O)C(=O)C(Cc1ccccc1)NC(=O)C(CC(C)C)NC(=O)OCc1ccccc1 (stereo not given)
- Ki [1]: 350 nM
- Ki (Cathepsin B [2]): 570 nM

Compound: CCCC(NC(=O)C(CC(C)C)NC(=O)OCc1ccccc1)C(=O)C(=O)NCc1ccccn1 (stereo not given)
- Ki [1]: 19 nM
- Ki (Cathepsin B [3]): 750 nM

Compound: CCC(NC(=O)C(CC(C)C)NC(=O)OCc1ccccc1)C(=O)C(=O)NCc1nc2c(c(=O)n(C)c(=O)n2C)n1C (stereo not given)
- Ki [1]: 32000 nM
- Ki (Cathepsin B [2]): 1700 nM

Compound: CC(C)CC(NC(=O)OCc1ccccc1)C(=O)NC(Cc1ccccc1)C(=O)C(=O)NCC(O)c1ccc(Oc2ccccc2)cc1 (stereo not given)
- Ki [1]: 200 nM
- Ki (Cathepsin B [2]): 2100 nM

Compound: CCC(NC(=O)C(CC(C)C)NC(=O)OCc1ccccc1)C(=O)C(=O)NCC(O)c1ccc2ccccc2c1 (stereo not given)
- Ki [1]: 350 nM
- Ki (Cathepsin B [2]): 63 nM

Compound: CCC(NC(=O)C(CC(C)C)NC(=O)OCc1ccccc1)C(=O)C(=O)NCC(O)c1c(F)c(F)c(F)c(F)c1F (stereo not given)
- Ki [1]: 50 nM
- Ki (Cathepsin B [2]): 150 nM

Compound: CCC(NC(=O)C(CC(C)C)NC(=O)OCc1ccccc1)C(=O)C(=O)NCC(O)c1ccc(N(C)C)cc1 (stereo not given)
- Ki [1]: 330 nM
- Ki (Cathepsin B [2]): 72 nM

Compound: CCNC(=O)C(=O)C(CC)NC(=O)C(CC(C)C)NC(=O)C(c1ccccc1)c1ccccc1 (stereo not given)
- Ki [1]: 5000 nM
- Ki (Cathepsin B [2]): 550 nM

Compound: CC(C)CC(NC(=O)OCc1ccccc1)C(=O)NC(Cc1ccccc1)C(=O)C(=O)NCC(O)c1cccc(Oc2ccc(Cl)c(Cl)c2)c1 (stereo not given)
- Ki [1]: 590 nM
- Ki (Cathepsin B [2]): 640 nM

Compound: CC(C)CC(NC(=O)OCc1ccccc1)C(=O)NC(Cc1ccccc1)C(=O)C(=O)NCC(O)c1ccc(OCc2ccccc2)cc1 (stereo not given)
- Ki (Cathepsin B [2]): 380 nM

Compound: CCNC(=O)C(=O)C(CC)NC(=O)C(CC(C)C)NC(=O)c1ccc2ccccc2n1 (stereo not given)
- Ki (Cathepsin B [2]): 96 nM

Compound: CC(C)CC(NC(=O)OCc1ccccc1)C(=O)NC(Cc1ccccc1)C(=O)C(=O)NCC(O)c1ccc(OCc2ccccc2)c(OCc2ccccc2)c1 (stereo not given)
- Ki [1]: 480 nM
- Ki (Cathepsin B [2]): 20000 nM

Compound: CCNC(=O)C(=O)C(CC)NC(=O)C(CC(C)C)NC(=O)c1cnccn1 (stereo not given)
- Ki [1]: 1400 nM
- Ki (Cathepsin B [2]): 350 nM

Compound: CCC(NC(=O)C(CC(C)C)NC(=O)OCc1ccccc1)C(=O)C(=O)NCC(O)c1cc(OC)c(OC)c(OC)c1 (stereo not given)
- Ki [1]: 380 nM
- Ki (Cathepsin B [2]): 220 nM

Compound: CCCC(NC(=O)C(CC(C)C)NC(=O)OCc1ccccc1)C(=O)C(=O)NCC(O)c1ccccc1 (stereo not given)
- Ki [1]: 7800 nM
- Ki (Cathepsin B [2]): 3400 nM

Compound: CC(C)CC(NC(=O)OCc1ccccc1)C(=O)NC(Cc1ccccc1)C(=O)C(=O)NCC(O)c1cccc(Oc2cccc(C(F)(F)F)c2)c1 (stereo not given)
- Ki [1]: 180 nM
- Ki (Cathepsin B [2]): 120 nM

Compound: CCC(NC(=O)C(CC(C)C)NC(=O)OCc1ccccc1)C(=O)C(=O)NCC(O)c1ccc(OCc2ccccc2)cc1 (stereo not given)
- Ki [1]: 80 nM
- Ki (Cathepsin B [2]): 110 nM

Compound: CCC(NC(=O)C(CC(C)C)NC(=O)OCc1ccccc1)C(=O)C(=O)NCCNC(=O)CCCC[C@@H]1SC[C@@H]2NC(=O)N[C@@H]21 (stereo not given in full)
- Ki [1]: 650 nM
- Ki (Cathepsin B [2]): 660 nM

Compound: CCC(NC(=O)C(CC(C)C)NC(=O)OCc1ccccc1)C(=O)C(=O)NCCCN1CCCc2ccccc21 (stereo not given)
- Ki [1]: 370 nM
- Ki (Cathepsin B [2]): 94 nM

Compound: CCC(NC(=O)C(CC(C)C)NC(=O)OCc1ccccc1)C(=O)C(=O)NCC(O)c1cccc(C(F)(F)F)c1 (stereo not given)
- Ki [1]: 350 nM
- Ki (Cathepsin B [2]): 110 nM

Compound: CCC(NC(=O)C(CC(C)C)NC(=O)OCc1ccccc1)C(=O)C(=O)NCc1ccc2ccccc2n1 (stereo not given)
- Ki [1]: 130 nM
- Ki (Cathepsin B [2]): 450 nM

Compound: CCNC(=O)C(=O)C(CC)NC(=O)C(CC(C)C)NC(=O)N1CCOCC1 (stereo not given)
- Ki [1]: 7900 nM
- Ki (Cathepsin B [2]): 4300 nM

Compound: CCC(NC(=O)C(CC(C)C)NC(=O)OCc1ccccc1)C(=O)C(=O)NCC(O)c1cccc2ccccc12 (stereo not given)
- Ki [1]: 120 nM
- Ki (Cathepsin B [2]): 63 nM

Compound: CCC(NC(=O)C(CC(C)C)NC(=O)OCc1ccccc1)C(=O)C(=O)NCC(O)c1ccc(OCc2ccccc2)c(OCc2ccccc2)c1 (stereo not given)
- Ki [1]: 230 nM
- Ki (Cathepsin B [2]): 320 nM

Compound: CCOC(CNC(=O)C(=O)C(CC)NC(=O)C(CC(C)C)NC(=O)OCc1ccccc1)OCC (stereo not given)
- Ki (Cathepsin B [2]): 110 nM

Compound: CCNC(=O)C(=O)C(CC)NC(=O)C(CC(C)C)NC(=O)c1cccnc1 (stereo not given)
- Ki [1]: 1300 nM
- Ki (Cathepsin B [2]): 880 nM

Compound: CCNC(=O)C(=O)C(CC)NC(=O)C(CC(C)C)NC(=O)c1nccc2ccccc12 (stereo not given)
- Ki [1]: 350 nM
- Ki (Cathepsin B [2]): 220 nM

Compound: CCC(NC(=O)C(CC(C)C)NC(=O)OCc1ccccc1)C(=O)C(=O)NCC(O)c1ccc(OC)cc1 (stereo not given)
- Ki [1]: 240 nM
- Ki (Cathepsin B [2]): 120 nM

Compound: CCNC(=O)C(=O)C(CC)NC(=O)C(CC(C)C)NC(=O)c1ccco1 (stereo not given)
- Ki [1]: 850 nM
- Ki (Cathepsin B [2]): 1200 nM
